In ChEMBL document CHEMBL3751813, “Nonpeptidic Amphiphilic Xanthone Derivatives: Structure-Activity Relationship and Membrane-Targeting Properties” (J Med Chem, 2016):
In brackets after ≈: the same amount, converted by molar mass. Activity calls are given as the source filed them. The calls are words filed in the database; no cut-off is given here.

How the values were obtained:
[1] = tested on: Staphylococcus aureus; experiment: Antibacterial activity against clinical isolates of methicillin-resistant Staphylococcus aureus DM9808R after 24 hrs by […]; type: functional
[2] = Membrane permeabilization activity assessed as release of calcein from DOPE/DOPG large unilamellar vesicles at 0.125 to 0.5 compound:lipid ratio incubated for 30 mins by fluorescence assay; type: ADME; details: 0.5 h
In short: (§1)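 Freeze-thawed, extruded, then gel-filtered. Final lipid 50 µM with compound added from DMF (<0.2%). Fluorescence at ex 490/em 520 nm over 30 min; 0.1% Triton X-100 defined 100% lysis.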

[3] = Membrane permeabilization activity assessed as release of calcein from DOPE/DOPG liposomes at lipid:compound ratio of => 16 incubated for 30 mins by fluorescence assay; type: ADME; details: 0.5 h; in short: as §1
[4] = tested on: Bacillus cereus; experiment: Antibacterial activity against clinical isolates of Bacillus cereus ATCC 11778 after 24 hrs by […]; type: functional; details: ATCC 11778, 24 h
[5] = tested on: Staphylococcus aureus; experiment: Induction of membrane disruption in clinical isolates of Staphylococcus aureus DM4001 assessed as membrane integrity incubated for 10 mins by live/dead baclight bacterial viability assay relative to control; type: functional; parameters: concentration or dose not given beside the values
In short: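 Exponential-phase cells washed in 0.9% saline, OD670 0.3, exposed to compound 10 min at room temperature. Pelleted, resuspended, then stained with SYTO 9 (10 µM) plus propidium iodide (60 µM) 15 min dark. Excitation 485 nm, emission 500–700 nm; green/red ratio converted to % damage using standards of 0–100% isopropanol-killed cells.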

[6] = tested on: Staphylococcus aureus; experiment: Antibacterial activity against clinical isolates of Staphylococcus aureus DM4001R after 24 hrs by […]; type: functional
[7] = tested on: Staphylococcus aureus; experiment: Induction of membrane permeabilization in clinical isolates of Staphylococcus aureus DM4001 assessed as ATP leakage at MIC incubated for 10 mins by firefly luciferase based luminometry analysis; type: functional
In short: (§2)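 Exponential-phase cells washed twice in 20 mM PBS pH 7 and set to OD620 0.3. Exposed 10 min at 37 °C, then spun at 4000 rpm for 5 min. Supernatant mixed with luciferase reagent (1 mM DTT, 0.5 mM D-luciferin, 1.25 µg/mL firefly luciferase). Luminescence read over 30 cycles.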

[8] = tested on: Staphylococcus aureus; experiment: Induction of membrane permeabilization in clinical isolates of Staphylococcus aureus DM4001 at MIC by SYTOX green uptake assay; type: functional
In short: (§3)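 Exponential-phase cells washed twice in 20 mM PBS pH 7 and adjusted to OD620 0.09. Given 3 µM SYTOX Green and kept in the dark until fluorescence was stable, then compound added. Fluorescence followed in a stirred cuvette at ex 504/em 523 nm. Melittin 10 µg/mL was the positive control. Run at least twice; one run reported.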

[9] = tested on: Staphylococcus aureus; experiment: Antibacterial activity against clinical isolates of methicillin-resistant Staphylococcus aureus DM21455 after 24 hrs by […]; type: functional; details: DM21455, 24 h
[10] = tested on: Staphylococcus aureus; experiment: Induction of membrane permeabilization in clinical isolates of Staphylococcus aureus DM4001 at 10 uM measured for 200 sec by SYTOX green influx assay; type: functional, organism-based; in short: as §3
[11] = Selectivity index, ratio of HC50 for hemolytic activity against New Zealand white rabbit RBC to MIC for clinical isolates of Staphylococcus aureus DM4001
[12] = Membrane permeabilization activity assessed as release of calcein from DOPC liposomes at lipid:compound ratio of => 16 incubated for 30 mins by fluorescence assay; type: ADME; details: 0.5 h; in short: as §1
[13] = Hemolytic activity against New Zealand white rabbit RBC after 1 hr by microplate reader analysis; type: ADME, cell-based, Oryctolagus cuniculus, Erythrocyte; details: rabbit red blood cells
In short: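 Rabbit RBCs spun from serum at 3,000 rpm for 10 min and washed twice in PBS. Mixed with compound in DMF at 4% v/v RBCs, 1 h at 37 °C. After centrifugation, hemoglobin in the supernatant read at 576 nm. 2% Triton X-100 was the positive control and 1% DMF the negative control.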

[14] = tested on: Staphylococcus aureus; experiment: Induction of membrane permeabilization in clinical isolates of Staphylococcus aureus DM4001 at 50 uM by SYTOX green uptake assay; type: functional; in short: as §3
[15] = tested on: Staphylococcus aureus; experiment: Induction of membrane permeabilization in clinical isolates of Staphylococcus aureus DM4001 assessed as ATP leakage at 50 uM incubated for 10 mins by firefly luciferase based luminometry analysis; type: functional; in short: as §2
[16] = Membrane permeabilization activity assessed as release of calcein from DOPE/DOPG liposomes at lipid:compound ratio of 8 incubated for 30 mins by fluorescence assay; type: ADME; details: 0.5 h; in short: as §1
[17] = Membrane permeabilization activity assessed as release of calcein from DOPC liposomes at lipid:compound ratio of 8 incubated for 30 mins by fluorescence assay; type: ADME; details: 0.5 h; in short: as §1
[18] = Membrane permeabilization activity assessed as release of calcein from DOPC liposomes at lipid:compound ratio of 4 incubated for 30 mins by fluorescence assay; type: ADME; details: 0.5 h; in short: as §1
[19] = Membrane permeabilization activity assessed as release of calcein from DOPE/DOPG liposomes at lipid:compound ratio of 4 incubated for 30 mins by fluorescence assay; type: ADME; details: 0.5 h; in short: as §1
[20] = tested on: Staphylococcus aureus; experiment: Induction of membrane permeabilization in clinical isolates of Staphylococcus aureus DM4001 by SYTOX green uptake assay; type: functional; in short: as §3
[21] = Membrane permeabilization activity assessed as release of calcein from DOPC liposomes at 16 to 64 lipid:compound ratio incubated for 30 mins by fluorescence assay; type: ADME; details: 0.5 h

| Compound | MIC [1] [µg/mL] | MIC [4] [µg/mL] | Activity [5] [%] | MIC [6] [µg/mL] | MIC [9] [µg/mL] | Activity [10] | Selectivity ratio [11] | HC50 at 1 h [13] [µg/mL] | further results |
| --- | --- | --- | --- | --- | --- | --- | --- | --- | --- |
| CCN(CC)CCCCOc1cc2oc3cc(OCCCCN(CC)CC)c(OC)c(CC=C(C)C)c3c(=O)c2c(O)c1CC=C(C)C | 0.78 (≈ 1.17 µM) | 3.12 (≈ 4.7 µM) | 37.8 | 0.39 (≈ 0.587 µM) | 0.39 (≈ 0.587 µM) | Active | 50.4 |  | Activity [2]: > 70%; Activity [3]: > 70%; Activity [7]: 2.235 µM; Activity [8]: 61679 cps; Activity [12]: > 70% |
| CCN(CC)CCCCCCCCCCOc1cc2oc3cc(OCCCCCCCCCCN(CC)CC)c(OC)c(CC=C(C)C)c3c(=O)c2c(O)c1CC=C(C)C | > 50 | > 50 | 100 | > 50 | > 50 | inactive |  | 200 | Activity [2]: > 70% |
| CCCCN(CCCC)CCCCOc1cc2oc3cc(OCCCCN(CCCC)CCCC)c(OC)c(CC=C(C)C)c3c(=O)c2c(O)c1CC=C(C)C | > 50 | > 50 |  | > 50 | > 50 |  |  | > 200 | Activity [14]: 1768 cps; Activity [15]: 763 nM |
| CCN(CC)CCCCOc1ccc2c(=O)c3c(O)cc(OCCCCN(CC)CC)cc3oc2c1 | > 50 | > 50 |  | > 50 | > 50 |  |  | > 200 | Activity [3]: Not Active; Activity [16]: Not Active; Activity [17]: Not Active; Activity [18]: Not Active; Activity [19]: Not Active; Activity [12]: Not Active |
| CCN(CC)CCCCOc1cc2oc3cc(OCCCCN(CC)CC)c(OC)c(CC=C(C)C)c3c(=O)c2c(OCCCCN(CC)CC)c1CC=C(C)C | 50 (≈ 63.1 µM) | 50 (≈ 63.1 µM) |  | 12.5 (≈ 15.8 µM) | 25 (≈ 31.6 µM) |  |  | > 200 | Activity [20]: 4305.1 cps |
| COc1c(OCCCCN(C)C)cc2oc3cc(OCCCCN(C)C)c(CC=C(C)C)c(O)c3c(=O)c2c1CC=C(C)C | 3.12 (≈ 5.13 µM) | 6.25 (≈ 10.3 µM) |  | 3.12 (≈ 5.13 µM) | 3.12 (≈ 5.13 µM) |  | 10.3 | 32.1 | Activity [21]: Active; Activity [7]: 3.769 µM; Activity [8]: 23925 cps |
| CCN(CC)CCOc1cc2oc3cc(OCCN(CC)CC)c(OC)c(CC=C(C)C)c3c(=O)c2c(O)c1CC=C(C)C | > 50 | > 50 | 64.1 | > 50 | > 50 | Active |  | > 200 |  |
| CCN(CC)CCCCCCOc1cc2oc3cc(OCCCCCCN(CC)CC)c(OC)c(CC=C(C)C)c3c(=O)c2c(O)c1CC=C(C)C | 3.12 (≈ 4.33 µM) | 3.12 (≈ 4.33 µM) | 45.1 | 1.56 (≈ 2.16 µM) | 1.56 (≈ 2.16 µM) | Active | 17 |  |  |
| CCN(CC)CCCCCOc1cc2oc3cc(OCCCCCN(CC)CC)c(OC)c(CC=C(C)C)c3c(=O)c2c(O)c1CC=C(C)C | 1.56 (≈ 2.25 µM) | 6.25 (≈ 9.02 µM) | 43 | 1.56 (≈ 2.25 µM) | 0.78 (≈ 1.13 µM) | Active | 9 |  |  |
